Results: ChEMBL document CHEMBL1156002, “Synthesis, Raman, FT-IR, NMR spectroscopic characterization, antimicrobial activity, cytotoxicity and DNA binding of new mixed aza-oxo-thia macrocyclic compounds” (2009)

Tests used:
Escherichia coli [1] = test: Antibacterial activity against Escherichia coli ATCC 11230 at 30 ug after 24 hrs by agar disk diffusion assay; format: functional; conditions: ATCC 11230, 24 h, read-out: IZ
Method in brief: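 Bacteria pre-grown in Nutrient Broth at 30 °C for 24 h. Sterile 6 mm discs loaded with compound solutions freshly made in DMSO were placed on inoculated agar and incubated at 35 °C for 24 h. The medium was supplemented with DMSO as a solvent control, and an appropriate reference antibiotic disc was added to each plate.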

Staphylococcus aureus [2] = test: Antibacterial activity against Staphylococcus aureus ATCC 6538 at 30 ug after 24 hrs by agar disk diffusion assay; format: functional; conditions: ATCC 6538, 24 h, read-out: IZ
Method in brief: (§1)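 Sterile 6 mm paper discs were loaded with ligand solution freshly prepared in DMSO and placed on inoculated agar. The inoculum came from broth cultures: bacteria in Nutrient Broth at 30 °C for 24 h, yeasts in Malt Extract Broth for 48 h. Plates were incubated at 35 °C for 24 h (bacteria) or 25 °C for 72 h (yeasts). A DMSO solvent control and a reference antibiotic disc were included on each plate.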

Klebsiella pneumoniae [3] = test: Antibacterial activity against Klebsiella pneumoniae UC57 at 30 ug after 24 hrs by agar disk diffusion assay; format: functional; conditions: UC57, 24 h, read-out: IZ
Method in brief: (§2)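 Disk diffusion with sterile 6 mm discs loaded with DMSO solutions of the test agents and placed on inoculated agar. Bacteria were pre-grown in Nutrient Broth at 30 °C for 24 h, and plates were incubated at 35 °C for 24 h. Each plate carried a reference antibiotic disc matched to the organism, and a DMSO-only solvent control was run.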

Bacillus cereus [4] = test: Antibacterial activity against Bacillus cereus ATCC 7064 at 30 ug after 24 hrs by agar disk diffusion assay; format: functional; conditions: ATCC 7064, 24 h, read-out: IZ; method in brief: as §2
Micrococcus luteus [5] = test: Antibacterial activity against Micrococcus luteus La 2971 at 30 ug after 24 hrs by agar disk diffusion assay; format: functional; conditions: La 2971, 24 h, read-out: IZ; method in brief: as §2
Proteus vulgaris [6] = test: Antibacterial activity against Proteus vulgaris ATCC 8427 at 30 ug after 24 hrs by agar disk diffusion assay; format: functional; conditions: ATCC 8427, 24 h, read-out: IZ; method in brief: as §2
[7] = tested on: Mycolicibacterium smegmatis; test: Antibacterial activity against Mycobacterium smegmatis CCM 2067 at 30 ug after 24 hrs by agar disk diffusion assay; format: functional; conditions: CCM 2067, 24 h, read-out: IZ; method in brief: as §2
Listeria monocytogenes [8] = test: Antibacterial activity against Listeria monocytogenes ATCC 15313 at 30 ug after 24 hrs by agar disk diffusion assay; format: functional; conditions: ATCC 15313, 24 h, read-out: IZ; method in brief: as §2
Pseudomonas aeruginosa [9] = test: Antibacterial activity against Pseudomonas aeruginosa ATCC 27853 at 30 ug after 24 hrs by agar disk diffusion assay; format: functional; conditions: ATCC 27853, 24 h, read-out: IZ; method in brief: as §2
Kluyveromyces marxianus [10] = test: Antifungal activity against Kluyveromyces fragilis NRRL 2415 at 100 ug after 72 hrs by agar disk diffusion assay; format: functional, organism-based
Method in brief: (§3)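 Yeasts were pre-grown in Malt Extract Broth for 48 h. Sterile 6 mm discs loaded with compound solutions freshly made in DMSO were placed on inoculated agar and incubated at 25 °C for 72 h. The medium was supplemented with DMSO as a solvent control, and an appropriate reference antifungal disc was added to each plate.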

Rhodotorula mucilaginosa [11] = test: Antifungal activity against Rhodotorula rubra DSM 70403 at 100 ug after 72 hrs by agar disk diffusion assay; format: functional, organism-based; method in brief: as §3
[12] = tested on: Hanseniaspora guilliermondii; test: Antifungal activity against Hanseniaspora guilliermondii DSM 3432 at 100 ug after 72 hrs by agar disk diffusion assay; format: functional, organism-based; method in brief: as §3
Debaryomyces hansenii [13] = test: Antifungal activity against Debaryomyces hansenii DSM 70238 at 100 ug after 72 hrs by agar disk diffusion assay; format: functional, organism-based; method in brief: as §3
Kluyveromyces marxianus [14] = test: Antifungal activity against Kluyveromyces fragilis NRRL 2415 after 24 hrs by broth micro dilution method; format: functional
Method in brief: (§4)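 Broth microdilution was run in cation-adjusted Mueller Hinton Broth. Compounds were dissolved in DMSO at 2 mg mL^-1 and serially diluted two-fold. Yeast precultures were grown in Malt Extract Broth for 48 h. The final inoculum was about 10⁶ cfu mL^-1, and plates were incubated at 37 °C for 24 h. The MIC was read from this series.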

Rhodotorula mucilaginosa [15] = test: Antifungal activity against Rhodotorula rubra DSM 70403 after 24 hrs by broth micro dilution method; format: functional; method in brief: as §4
Candida albicans = test: Antifungal activity against Candida albicans ATCC 10231 after 24 hrs by broth micro dilution method; format: functional; method in brief: as §4
[16] = tested on: Hanseniaspora guilliermondii; test: Antifungal activity against Hanseniaspora guilliermondii DSM 3432 after 24 hrs by broth micro dilution method; format: functional; method in brief: as §4
Debaryomyces hansenii [17] = test: Antifungal activity against Debaryomyces hansenii DSM 70238 after 24 hrs by broth micro dilution method; format: functional; method in brief: as §4
Escherichia coli [18] = test: Antibacterial activity against Escherichia coli ATCC 11230 after 24 hrs by broth micro dilution method; format: functional
Staphylococcus aureus [19] = test: Antibacterial activity against Staphylococcus aureus ATCC 6538 after 24 hrs by broth micro dilution method; format: functional
Klebsiella pneumoniae [20] = test: Antibacterial activity against Klebsiella pneumoniae UC57 after 24 hrs by broth micro dilution method; format: functional
Bacillus cereus [21] = test: Antibacterial activity against Bacillus cereus ATCC 7064 after 24 hrs by broth micro dilution method; format: functional
Micrococcus luteus [22] = test: Antibacterial activity against Micrococcus luteus La 2971 after 24 hrs by broth micro dilution method; format: functional
Proteus vulgaris [23] = test: Antibacterial activity against Proteus vulgaris ATCC 8427 after 24 hrs by broth micro dilution method; format: functional
[24] = tested on: Mycolicibacterium smegmatis; test: Antibacterial activity against Mycobacterium smegmatis CCM 2067 after 24 hrs by broth micro dilution method; format: functional
Listeria monocytogenes [25] = test: Antibacterial activity against Listeria monocytogenes ATCC 15313 after 24 hrs by broth micro dilution method; format: functional
Pseudomonas aeruginosa [26] = test: Antibacterial activity against Pseudomonas aeruginosa ATCC 27853 after 24 hrs by broth micro dilution method; format: functional
Micrococcus luteus [27] = test: Antibacterial activity against Micrococcus luteus La 2971 at 5 ug after 24 hrs by agar disk diffusion assay; format: functional; conditions: La 2971, 24 h, read-out: IZ; method in brief: as §2
Proteus vulgaris [28] = test: Antibacterial activity against Proteus vulgaris ATCC 8427 at 5 ug after 24 hrs by agar disk diffusion assay; format: functional; conditions: ATCC 8427, 24 h, read-out: IZ; method in brief: as §2
[29] = tested on: Mycolicibacterium smegmatis; test: Antibacterial activity against Mycobacterium smegmatis CCM 2067 at 5 ug after 24 hrs by agar disk diffusion assay; format: functional; conditions: CCM 2067, 24 h, read-out: IZ; method in brief: as §2
Listeria monocytogenes [30] = test: Antibacterial activity against Listeria monocytogenes ATCC 15313 at 5 ug after 24 hrs by agar disk diffusion assay; format: functional; conditions: ATCC 15313, 24 h, read-out: IZ; method in brief: as §2
Pseudomonas aeruginosa [31] = test: Antibacterial activity against Pseudomonas aeruginosa ATCC 27853 at 5 ug after 24 hrs by agar disk diffusion assay; format: functional; conditions: ATCC 27853, 24 h, read-out: IZ; method in brief: as §2
Escherichia coli [32] = test: Antibacterial activity against Escherichia coli ATCC 11230 at 5 ug after 24 hrs by agar disk diffusion assay; format: functional; conditions: ATCC 11230, 24 h, read-out: IZ; method in brief: as §2
Staphylococcus aureus [33] = test: Antibacterial activity against Staphylococcus aureus ATCC 6538 at 5 ug after 24 hrs by agar disk diffusion assay; format: functional; conditions: ATCC 6538, 24 h, read-out: IZ; method in brief: as §1
Klebsiella pneumoniae [34] = test: Antibacterial activity against Klebsiella pneumoniae UC57 at 5 ug after 24 hrs by agar disk diffusion assay; format: functional; conditions: UC57, 24 h, read-out: IZ; method in brief: as §2
Bacillus cereus [35] = test: Antibacterial activity against Bacillus cereus ATCC 7064 at 5 ug after 24 hrs by agar disk diffusion assay; format: functional; conditions: ATCC 7064, 24 h, read-out: IZ; method in brief: as §2
Escherichia coli [36] = test: Antibacterial activity against Escherichia coli ATCC 11230 at 10 IU after 24 hrs by agar disk diffusion assay; format: functional; method in brief: as §2
Staphylococcus aureus [37] = test: Antibacterial activity against Staphylococcus aureus ATCC 6538 at 10 IU after 24 hrs by agar disk diffusion assay; format: functional; method in brief: as §2
Klebsiella pneumoniae [38] = test: Antibacterial activity against Klebsiella pneumoniae UC57 at 10 IU after 24 hrs by agar disk diffusion assay; format: functional; method in brief: as §2
Bacillus cereus [39] = test: Antibacterial activity against Bacillus cereus ATCC 7064 at 10 IU after 24 hrs by agar disk diffusion assay; format: functional; method in brief: as §2
Micrococcus luteus [40] = test: Antibacterial activity against Micrococcus luteus La 2971 at 10 IU after 24 hrs by agar disk diffusion assay; format: functional; method in brief: as §2
Proteus vulgaris [41] = test: Antibacterial activity against Proteus vulgaris ATCC 8427 at 10 IU after 24 hrs by agar disk diffusion assay; format: functional; method in brief: as §2
[42] = tested on: Mycolicibacterium smegmatis; test: Antibacterial activity against Mycobacterium smegmatis CCM 2067 at 10 IU after 24 hrs by agar disk diffusion assay; format: functional; method in brief: as §2
Listeria monocytogenes [43] = test: Antibacterial activity against Listeria monocytogenes ATCC 15313 at 10 IU after 24 hrs by agar disk diffusion assay; format: functional; method in brief: as §2
Pseudomonas aeruginosa [44] = test: Antibacterial activity against Pseudomonas aeruginosa ATCC 27853 at 10 IU after 24 hrs by agar disk diffusion assay; format: functional; method in brief: as §2

CN(C)[C@@H]1C(O)=C(C(N)=O)C(=O)[C@@]2(O)C(O)=C3C(=O)c4c(O)cccc4[C@@](C)(O)[C@H]3C[C@@H]12 [TETRACYCLINE]
zone of inhibition at 30 µg/disc (Escherichia coli [1]): 28 mm
zone of inhibition at 30 µg/disc (Staphylococcus aureus [2]): 26 mm
zone of inhibition at 30 µg/disc (Klebsiella pneumoniae [3]): 30 mm
zone of inhibition at 30 µg/disc (Bacillus cereus [4]): 34 mm
zone of inhibition at 30 µg/disc (Micrococcus luteus [5]): 26 mm
zone of inhibition at 30 µg/disc (Proteus vulgaris [6]): 25 mm
zone of inhibition at 30 µg/disc [7]: 24 mm
zone of inhibition at 30 µg/disc (Listeria monocytogenes [8]): 28 mm
zone of inhibition at 30 µg/disc (Pseudomonas aeruginosa [9]): 22 mm

NYSTATIN
inhibition zone (IZ) (Kluyveromyces marxianus [10]): 20 mm
inhibition zone (IZ) (Rhodotorula mucilaginosa [11]): 18 mm
inhibition zone (IZ) [12]: 21 mm
inhibition zone (IZ) (Debaryomyces hansenii [13]): 16 mm
MIC (Kluyveromyces marxianus [14]): 6.25 µg/mL
MIC (Rhodotorula mucilaginosa [15]): 6.25 µg/mL
MIC (Candida albicans): 3.12 µg/mL
MIC [16]: 3.12 µg/mL
MIC (Debaryomyces hansenii [17]): 12.5 µg/mL

GENTAMICIN
MIC (Escherichia coli [18]): 6.25 µg/mL
MIC (Staphylococcus aureus [19]): 25 µg/mL
MIC (Klebsiella pneumoniae [20]): 6.25 µg/mL
MIC (Bacillus cereus [21]): 6.25 µg/mL
MIC (Micrococcus luteus [22]): 25 µg/mL
MIC (Proteus vulgaris [23]): 6.25 µg/mL
MIC [24]: 12.5 µg/mL
MIC (Listeria monocytogenes [25]): 12.5 µg/mL
MIC (Pseudomonas aeruginosa [26]): 6.25 µg/mL

CC1COc2c(N3CCN(C)CC3)c(F)cc3c(=O)c(C(=O)O)cn1c23 (stereo not given) [OFLOXACIN]
zone of inhibition at 5 µg/disc (Micrococcus luteus [27]): 28 mm
zone of inhibition at 5 µg/disc (Proteus vulgaris [28]): 30 mm
zone of inhibition at 5 µg/disc [29]: 32 mm
zone of inhibition at 5 µg/disc (Listeria monocytogenes [30]): 30 mm
zone of inhibition at 5 µg/disc (Pseudomonas aeruginosa [31]): 28 mm
zone of inhibition at 5 µg/disc (Escherichia coli [32]): 30 mm
zone of inhibition at 5 µg/disc (Staphylococcus aureus [33]): 24 mm
zone of inhibition at 5 µg/disc (Klebsiella pneumoniae [34]): 28 mm
zone of inhibition at 5 µg/disc (Bacillus cereus [35]): 44 mm

CC1(C)S[C@@H]2[C@H](NC(=O)Cc3ccccc3)C(=O)N2[C@H]1C(=O)O [PENICILLIN G]
inhibition zone (IZ) (Escherichia coli [36]): 18 mm
inhibition zone (IZ) (Staphylococcus aureus [37]): 13 mm
inhibition zone (IZ) (Klebsiella pneumoniae [38]): 18 mm
inhibition zone (IZ) (Bacillus cereus [39]): 8 mm
inhibition zone (IZ) (Micrococcus luteus [40]): 10 mm
inhibition zone (IZ) (Proteus vulgaris [41]): 14 mm
inhibition zone (IZ) [42]: 15 mm
inhibition zone (IZ) (Listeria monocytogenes [43]): 10 mm
inhibition zone (IZ) (Pseudomonas aeruginosa [44]): 36 mm
